The target in experiment [1] is T1, RAC-alpha serine/threonine-protein kinase (Homo sapiens, UniProt P31749). Nature of the experiment: Inhibition of AKT1 (unknown origin) incubated for 40 mins in presence of ATP by Kinase-Glo reagent based luminescence analysis.
Experiment [2] addresses T1, RAC-alpha serine/threonine-protein kinase. To be noted: dose 200.0 nM, time 40.0 min.
In the next experiment the test system is NCI-H1975. Nature of the experiment: Antiproliferative activity against human NCI-H1975 cells assessed as reduction in cell viability incubated for 72 hrs by MTT assay. It counts as functional, cell-based. To be noted: NCI-H1975, 72 h.
For a further experiment, the target named is T2, Aminopeptidase N (Sus scrofa, UniProt P15145).
T2 sequence (P15145 whole entry): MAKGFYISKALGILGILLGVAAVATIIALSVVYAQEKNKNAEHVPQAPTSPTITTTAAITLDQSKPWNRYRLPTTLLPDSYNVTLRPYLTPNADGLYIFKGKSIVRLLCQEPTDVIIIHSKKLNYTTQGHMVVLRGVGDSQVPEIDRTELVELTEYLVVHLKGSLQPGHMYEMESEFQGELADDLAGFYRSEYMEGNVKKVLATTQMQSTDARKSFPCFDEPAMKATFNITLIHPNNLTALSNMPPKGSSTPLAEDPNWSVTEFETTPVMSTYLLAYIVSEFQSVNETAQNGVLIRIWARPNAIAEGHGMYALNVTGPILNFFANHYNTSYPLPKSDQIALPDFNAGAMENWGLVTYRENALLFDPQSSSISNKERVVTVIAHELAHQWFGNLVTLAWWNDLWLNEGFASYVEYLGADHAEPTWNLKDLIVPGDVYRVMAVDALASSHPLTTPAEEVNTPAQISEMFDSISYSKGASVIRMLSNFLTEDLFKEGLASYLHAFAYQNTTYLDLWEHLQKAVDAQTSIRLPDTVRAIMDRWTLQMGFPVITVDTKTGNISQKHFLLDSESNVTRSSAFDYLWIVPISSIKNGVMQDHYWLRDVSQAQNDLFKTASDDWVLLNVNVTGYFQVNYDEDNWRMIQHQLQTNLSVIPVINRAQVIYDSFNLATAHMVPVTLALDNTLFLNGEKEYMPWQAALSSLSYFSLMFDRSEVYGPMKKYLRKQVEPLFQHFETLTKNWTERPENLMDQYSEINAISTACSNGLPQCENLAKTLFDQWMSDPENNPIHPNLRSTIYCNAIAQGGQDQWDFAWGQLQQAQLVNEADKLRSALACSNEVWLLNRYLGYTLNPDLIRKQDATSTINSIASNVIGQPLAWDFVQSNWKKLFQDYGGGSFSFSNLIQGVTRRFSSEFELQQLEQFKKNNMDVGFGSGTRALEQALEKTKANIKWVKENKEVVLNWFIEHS
Description: Inhibition of APN in pig kidney microsomes assessed as reduction in p-nitroanilide release using L-leu-p-nitroanilide as substrate incubated for 30 mins by UV absorption based analysis.

Another experiment relates to HUVEC. Nature of the experiment: Anti-angiogenic activity against HUVEC cells assessed as inhibition of tubular structure formation at 10 uM […] by Matrigel based phase contrast microscopic analysis. To be noted: Homo sapiens. It counts as functional, cell-based.
Another experiment has as its system MCF7. Nature of the experiment: Antiproliferative activity against human MCF7 cells assessed as reduction in cell viability incubated for 72 hrs by MTT assay. Format: functional, cell-based. As to conditions: MCF7, 72 h.
The subject of the next experiment is AGS. Nature of the experiment: Antiproliferative activity against human AGS cells assessed as reduction in cell viability incubated for 72 hrs by MTT assay. It counts as functional, cell-based.
For experiment [3], the target named is T3, Aminopeptidase N (Sus scrofa) (UniProt P15145).
T3 sequence (whole entry): T2 sequence (P15145 whole entry)
Description: Potency index, ratio of bestatin IC50 to test compound IC50 for inhibition of APN in pig kidney microsomes assessed as reduction in p-nitroanilide release using L-leu-p-nitroanilide as substrate incubated for 30 mins by UV absorption based analysis.

The target of experiment [4] is T4, Serine/threonine-protein kinase AKT (Homo sapiens) (UniProt P31751+Q9Y243+P31749). Nature of the experiment: Inhibition of AKT in human AGS cells assessed as inhibition of GSK3beta phosphorylation incubated for up to 6 hrs by immunoblot analysis. To be noted: dose 2-10 µM, time hrs <=6. Format: cell-based. In outline: (§1)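 Western blot in AGS cells treated with DMSO or compound at 2 or 10 μM for 2 or 6 h. Phospho-GSK3β was probed with β-actin as loading control and blots were quantified. Three independent experiments were run, with Student's two-tailed t test against control.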
T4 sequence (P31749 whole entry, looked up): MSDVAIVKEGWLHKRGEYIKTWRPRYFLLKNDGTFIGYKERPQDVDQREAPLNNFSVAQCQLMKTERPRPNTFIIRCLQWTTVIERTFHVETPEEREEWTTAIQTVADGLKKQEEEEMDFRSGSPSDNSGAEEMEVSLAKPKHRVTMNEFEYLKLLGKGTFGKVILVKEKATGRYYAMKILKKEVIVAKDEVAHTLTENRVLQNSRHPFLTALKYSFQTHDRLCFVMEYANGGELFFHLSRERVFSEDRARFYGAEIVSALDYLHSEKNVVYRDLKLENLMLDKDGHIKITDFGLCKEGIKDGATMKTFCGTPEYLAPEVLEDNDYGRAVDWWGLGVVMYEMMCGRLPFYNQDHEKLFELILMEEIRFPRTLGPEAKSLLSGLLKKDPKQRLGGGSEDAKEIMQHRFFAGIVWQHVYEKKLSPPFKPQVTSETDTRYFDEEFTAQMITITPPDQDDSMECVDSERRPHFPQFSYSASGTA
T4 sequence (P31751 whole entry, looked up): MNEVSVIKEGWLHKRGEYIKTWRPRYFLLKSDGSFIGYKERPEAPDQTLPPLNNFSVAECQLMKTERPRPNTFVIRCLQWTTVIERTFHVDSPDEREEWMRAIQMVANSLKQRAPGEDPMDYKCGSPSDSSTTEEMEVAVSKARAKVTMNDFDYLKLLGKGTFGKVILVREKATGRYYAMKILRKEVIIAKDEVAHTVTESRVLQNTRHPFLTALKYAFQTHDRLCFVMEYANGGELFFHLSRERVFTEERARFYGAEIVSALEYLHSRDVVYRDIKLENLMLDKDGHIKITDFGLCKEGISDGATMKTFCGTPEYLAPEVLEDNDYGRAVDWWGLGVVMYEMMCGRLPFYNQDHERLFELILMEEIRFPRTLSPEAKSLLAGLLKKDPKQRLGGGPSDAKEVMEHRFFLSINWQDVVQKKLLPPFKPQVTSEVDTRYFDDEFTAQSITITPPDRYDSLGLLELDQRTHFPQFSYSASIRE
T4 sequence (Q9Y243 whole entry, looked up): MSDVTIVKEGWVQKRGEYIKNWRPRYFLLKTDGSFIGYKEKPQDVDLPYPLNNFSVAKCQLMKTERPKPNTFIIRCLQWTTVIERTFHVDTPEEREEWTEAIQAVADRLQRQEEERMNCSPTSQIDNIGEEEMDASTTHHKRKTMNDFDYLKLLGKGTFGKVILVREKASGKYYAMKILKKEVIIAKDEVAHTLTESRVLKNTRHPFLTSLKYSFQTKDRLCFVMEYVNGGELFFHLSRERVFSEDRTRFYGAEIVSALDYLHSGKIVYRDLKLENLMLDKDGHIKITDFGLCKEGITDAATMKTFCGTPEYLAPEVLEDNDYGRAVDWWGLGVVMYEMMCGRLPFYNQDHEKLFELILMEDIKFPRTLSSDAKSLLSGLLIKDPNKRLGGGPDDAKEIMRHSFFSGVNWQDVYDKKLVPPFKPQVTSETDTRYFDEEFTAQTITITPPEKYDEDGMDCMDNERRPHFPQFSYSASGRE

Experiment [5] addresses T4, Serine/threonine-protein kinase AKT (Homo sapiens). Nature of the experiment: Inhibition of AKT in human AGS cells assessed as inhibition of GSK3beta phosphorylation up to 10 uM by immunoblot analysis. It counts as cell-based. To be noted: dose microM <=10, time 2-6 hrs, TDE = time-dependent effect. In outline: as §1

Experimental findings from ChEMBL document CHEMBL4831560, “Design, Synthesis, and Biological Evaluation of APN and AKT Dual-Target Inhibitors” (ACS Med Chem Lett, 2021) are described below.

Each structure is given as a SMILES string. Activity calls are given as the source filed them. The calls are words filed in the database; no cut-off is given here.

T1 sequence (P31749 whole entry): as the sequence (P31749 whole entry, looked up) above

As to `NC1(C(=O)N[C@@H](C(=O)NO)c2ccccc2)CCN(c2ncnc3[nH]ccc23)CC1`, the IC50 in [1] worked out at 121 nM; with NCI-H1975, 20300 nM; at Aminopeptidase N it was 960 nM; in the experiment on MCF7, 24800 nM; in the experiment with AGS it was 30700 nM. The inhibition in experiment [2] was found to be 60%. The result in the experiment on HUVEC was Active.
For `O=C(NC1CCN(c2ncnc3[nH]ccc23)CC1)N[C@@H](C(=O)NO)c1ccccc1`, the 50% inhibitory concentration (IC50) at Aminopeptidase N is 5400 nM.
`COc1ccc(Cn2ccc3ccc(C(=O)NO)cc32)cc1`: the result in the experiment on HUVEC was inactive.
On to `NC1(C(=O)N[C@H](C(=O)NO)c2ccccc2)CCN(c2ncnc3[nH]ccc23)CC1`, for which, in experiment [2], the inhibition came out at 35%. Also, on Aminopeptidase N, the IC50 came out at 1490 nM.
The corresponding values for `NC1(C(=O)N[C@H](Cc2c[nH]c3ccccc23)C(=O)NO)CCN(c2ncnc3[nH]ccc23)CC1` are 3% and 4160 nM.
The corresponding values for `O=C(NC1CCN(c2ncnc3[nH]ccc23)CC1)N[C@H](Cc1ccccc1)C(=O)NO` are 7% and 900 nM.
The matching figures for `CC(C)C[C@@H](NC(=O)N1CCN(c2ncnc3[nH]ccc23)CC1)C(=O)NO`: 29% and 210 nM.
For `O=C(NO)[C@H](NC(=O)N1CCN(c2ncnc3[nH]ccc23)CC1)c1ccccc1`, the IC50 at Aminopeptidase N worked out at 1040 nM.
For `CC(C)C[C@@H](NC(=O)C1CCN(c2ncnc3[nH]ccc23)CC1)C(=O)NO`, the Ratio IC50 in [3] amounted to 70. In addition, the inhibition in experiment [2] was found to be 2%. Besides, the 50% inhibitory concentration (IC50) at Aminopeptidase N turned out to be 50 nM.
For `CC(C)[C@H](NC(=O)C1(N)CCN(c2ncnc3[nH]ccc23)CC1)C(=O)NO`, in [2], the inhibition is 5%. Further, the IC50 on Aminopeptidase N worked out at 140000 nM.
`CC(C)C[C@@H](NC(=O)NC1CCN(c2ncnc3[nH]ccc23)CC1)C(=O)NO` yielded an inhibition in experiment [2] of 4%. Besides, the IC50 at Aminopeptidase N amounted to 710 nM.
Turning to `O=C(N[C@@H](C(=O)NO)c1ccccc1)C1CCN(c2ncnc3[nH]ccc23)CC1`, the IC50 on Aminopeptidase N came to 390 nM.
As to `NC1(C(=O)N[C@@H](CCO)c2ccc(Cl)cc2)CCN(c2nc[nH]c3nccc2-3)CC1` [CAPIVASERTIB], the values for the IC50 in the experiment on NCI-H1975, in the experiment with MCF7 and with AGS were 2700 nM, 4200 nM and 9600 nM, respectively. For the same compound, the outcome with HUVEC was inactive.
Turning to `O=C(NO)[C@@H](Cc1ccccc1)NC(=O)N1CCN(c2ncnc3[nH]ccc23)CC1`, the inhibition in [2] stood at 11%. In addition, on Aminopeptidase N, the half-maximal inhibitory concentration (IC50) was found to be 260 nM.
The corresponding values for `CC(C)C[C@H](NC(=O)C1(N)CCN(c2ncnc3[nH]ccc23)CC1)C(=O)NO` are 7% and 32400 nM.
With `NC1(C(=O)N[C@H](Cc2ccccc2)C(=O)NO)CCN(c2ncnc3[nH]ccc23)CC1`, the inhibition in experiment [2] was 21%. In addition, the IC50 at Aminopeptidase N was 670 nM.
The corresponding values for `CC(C)[C@@H](NC(=O)C1(N)CCN(c2ncnc3[nH]ccc23)CC1)C(=O)NO` are 6% and 470 nM.
Take `NC1(C(=O)N[C@@H](Cc2ccccc2)C(=O)NO)CCN(c2ncnc3[nH]ccc23)CC1`: the inhibition in experiment [2] was determined as 2%. Also, at Aminopeptidase N, the IC50 worked out at 159000 nM.
The matching figures for `O=C(N[C@H](Cc1ccccc1)C(=O)NO)C1CCN(c2ncnc3[nH]ccc23)CC1`: 7% and 710 nM.
As to `CC(C)C[C@H](NC(=O)[C@@H](O)[C@H](N)Cc1ccccc1)C(=O)O` [UBENIMEX], the concentration for half-maximal inhibition (IC50) with NCI-H1975, in the experiment on MCF7 and in the experiment with AGS was more than 200000 nM each time. Also, in the experiment with HUVEC, the result was Active.
For the compound `NC1(C(=O)N[C@@H](Cc2c[nH]c3ccccc23)C(=O)NO)CCN(c2ncnc3[nH]ccc23)CC1`, the inhibition in [2] is 5%. The IC50 on Aminopeptidase N worked out at 127000 nM.
On to `CC(C)C[C@@H](NC(=O)C1(N)CCN(c2ncnc3[nH]ccc23)CC1)C(=O)NO`, for which the IC50 in [1] worked out at 270 nM; in the experiment with NCI-H1975, 27400 nM; on Aminopeptidase N it was 210 nM; with MCF7 it was 32700 nM; in the experiment on AGS, 52400 nM. Besides, the inhibition in experiment [2] was 43%; in experiment [4], “Dose-Dependent Effect”; in [5] it was “Tde”. For the same compound, the outcome in the experiment on HUVEC was Active.
